Experimental data as given in ChEMBL document CHEMBL4024771, “Optimization of Orally Bioavailable Enhancer of Zeste Homolog 2 (EZH2) Inhibitors Using Ligand and Property-Based Design Strategies: Identification of Development Candidate …” (J Med Chem, 2018).
Values after ≈ are worked out from the molar mass of the structure shown.

How the values were obtained:
[1] = biological target: Histone-lysine N-methyltransferase EZH2 (Homo sapiens, UniProt Q15910); assay: Inhibition of EZH2 in human KARPAS422 cells assessed as reduction in H3K27me3 level after 72 hrs by ELISA
Chain of Histone-lysine N-methyltransferase EZH2 (Homo sapiens, UniProt Q15910) (Q15910 whole entry): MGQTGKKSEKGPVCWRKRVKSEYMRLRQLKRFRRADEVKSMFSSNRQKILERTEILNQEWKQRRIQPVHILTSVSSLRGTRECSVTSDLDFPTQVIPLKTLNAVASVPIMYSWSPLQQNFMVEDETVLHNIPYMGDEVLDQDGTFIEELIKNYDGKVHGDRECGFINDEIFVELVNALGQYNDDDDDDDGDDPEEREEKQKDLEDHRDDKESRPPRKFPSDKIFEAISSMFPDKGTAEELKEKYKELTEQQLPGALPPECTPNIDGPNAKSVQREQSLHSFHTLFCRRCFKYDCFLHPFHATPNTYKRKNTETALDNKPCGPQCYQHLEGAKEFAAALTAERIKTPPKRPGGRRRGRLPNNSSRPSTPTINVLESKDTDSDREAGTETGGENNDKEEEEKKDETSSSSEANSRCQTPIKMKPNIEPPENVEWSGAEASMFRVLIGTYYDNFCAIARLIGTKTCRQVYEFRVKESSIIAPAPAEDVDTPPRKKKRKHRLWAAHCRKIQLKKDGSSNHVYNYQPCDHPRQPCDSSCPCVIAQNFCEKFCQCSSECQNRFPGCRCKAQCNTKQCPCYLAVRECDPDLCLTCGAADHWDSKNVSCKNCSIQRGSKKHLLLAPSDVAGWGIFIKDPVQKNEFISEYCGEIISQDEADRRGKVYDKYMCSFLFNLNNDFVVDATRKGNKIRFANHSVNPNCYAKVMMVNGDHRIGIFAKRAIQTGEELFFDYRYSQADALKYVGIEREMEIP

[2] = biological target: Histone-lysine N-methyltransferase EZH2 (Homo sapiens, UniProt Q15910, Y641N); assay: Inhibition of EZH2 Y641N mutant (unknown origin) using oligonucleosomes as substrate after 60 mins in presence of [3H]SAM by scintillation counting analysis
Chain of Histone-lysine N-methyltransferase EZH2 (Homo sapiens, UniProt Q15910, Y641N) (Q15910 whole entry Y641N): as the sequence (Q15910 whole entry) above, with Y641N counted along it

KARPAS-422 = assay: Antiproliferative activity against human KARPAS422 cells after 72 hrs by resazurin assay; type: functional, cell-based
Liver = assay: (§1) Intrinsic clearance in human liver microsomes assessed per mg protein at 1 uM preincubated for 10 mins followed by NADPH addition measured after 45 mins by LC-MS/MS analysis; type: ADME, microsome; settings: microsomes, 0.75 h, 1 µM
Method in brief: (§2)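 Test compound (1 μM) with pooled liver microsomes (0.8 mg/mL protein) in 100 mM potassium phosphate pH 7.4, 10 min preincubation, started with 2 mM NADPH, 45 min at 37 °C, in triplicate. Samples quenched with cold methanol containing buspirone internal standard, analysed by LC−MS/MS. CLint derived from t1/2 of parent loss (log-linear slope).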

[3] = Kinetic solubility of the compound; type: physicochemical; settings: for solubility kinetic: read-out: Kinetic_solubility
[4] = Passive permeability in MDCK cells at 2 uM after 90 mins by LC-MS/MS analysis; type: ADME, cell-based, Canis lupus familiaris; settings: dog; for permeability: mdck, 2 µM; for Papp at […], 2 µM: MDCK, read-out: permeability
Method in brief: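 Low-efflux MDCK cells (MDCK-LE) on 96-well inserts, used on day 4. Monodirectional transport of 2 μM drug in transport buffer with 0.1% DMSO at 37 °C. Donor and receiver sampled at 0 and 90 min for LC−MS/MS. Donor pH 6.5 and 7.4, receiver pH 7.4.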

[5] = Lipophilicity, log D of the compound at pH 7.4; settings: buffer
[6] = as §1; type: ADME, microsome; settings: liver microsomes, read-out: CLH; method in brief: as §2

IC50 [1]	Ki [2]	IC50 (KARPAS-422; karpas-422)	microsomal CLint (Liver)	solubility kinetic [3]	permeability [4]	Kinetic_solubility [3]	Papp at […], 2 µM [4]	logD ([5]; pH 7.4, logD)	microsomal CLint at 1 µM [6]	logD ([5]; pH 7.4)	IC50 (KARPAS-422; Homo sapiens, KARPAS-422, 72 h)	SMILES
5350 nM	420 nM	3550 nM	8 µL/min/mg	56 µM (≈ 22.9 µg/mL)	15.7 ×10⁻⁶ cm/s							CCC(O)c1cc(Cl)c2c(c1Cl)C(=O)N(Cc1c(C)cc(C)[nH]c1=O)CC2 (stereo in doubt; (-)-3b)
1050 nM	130 nM	714 nM	18 µL/min/mg			59 µM	15 ×10⁻⁶ cm/s	3.1				CCC(O)c1cc(Cl)c2c(c1Cl)C(=O)N(Cc1c(C)cc(C)[nH]c1=O)CC2 (single isomer, unassigned; (+))
		24 nM	40 µL/min/mg	373 µM (≈ 197 µg/mL)			6.3 ×10⁻⁶ cm/s	2.2				COC(c1cc(Cl)c2c(c1Cl)C(=O)N(Cc1c(C)cc(C)[nH]c1=O)CC2)C1CCS(=O)(=O)CC1 (stereo in doubt; (+)-18a)
47 nM	1.9 nM	50 nM	128 µL/min/mg		18.7 ×10⁻⁶ cm/s	439 µM						COC(c1cc(Cl)c2c(c1Cl)C(=O)N(Cc1c(C)cc(C)[nH]c1=O)CC2)C1CCOC1 (single isomer, unassigned; (+))
110 nM	42 nM	113 nM	97.2 µL/min/mg		8.4 ×10⁻⁶ cm/s	521 µM						COc1cc(C)[nH]c(=O)c1CN1CCc2c(Cl)cc(C(OC)C3CCOC3)c(Cl)c2C1=O (single isomer, unassigned; form 1)
9 nM	< 0.1 nM	11 nM	< 10.2 µL/min/mg	639 µM (≈ 315 µg/mL)			2.7 ×10⁻⁶ cm/s	1.4				COC(c1cc(Cl)c2c(c1Cl)C(=O)N(Cc1c(C)cc(C)[nH]c1=O)CC2)C1CCN(C)CC1 (single isomer, unassigned; (+))
		4830 nM	23 µL/min/mg		6.1 ×10⁻⁶ cm/s	159 µM						COC(c1cc(Cl)c2c(c1Cl)C(=O)N(Cc1c(C)cc(C)[nH]c1=O)CC2)C1CS(=O)(=O)C1 (single isomer, unassigned)
16 nM	0.19 nM	24 nM	66.9 µL/min/mg		7.2 ×10⁻⁶ cm/s	439 µM						COc1cc(C)[nH]c(=O)c1CN1CCc2c(Cl)cc(C(OC)C3CCOC3)c(Cl)c2C1=O (stereo in doubt; 22b)
8 nM	0.7 nM	9 nM	207 µL/min/mg	486 µM (≈ 234 µg/mL)			5.7 ×10⁻⁶ cm/s	2.3				COc1cc(C)[nH]c(=O)c1CN1CCc2c(Cl)cc(C(OC)C3(C)COC3)c(Cl)c2C1=O (single isomer, unassigned; (+))
		24 nM	52.5 µL/min/mg	161 µM (≈ 80.4 µg/mL)			5.3 ×10⁻⁶ cm/s					COC(c1cc(Cl)c2c(c1Cl)C(=O)N(Cc1c(C)cc(C)[nH]c1=O)CC2)C1CS(=O)(=O)C1 (stereo in doubt; (+)-19a)
		10 nM	25.6 µL/min/mg	480 µM (≈ 265 µg/mL)			1.5 ×10⁻⁶ cm/s	1.7				COc1cc(C)[nH]c(=O)c1CN1CCc2c(Cl)cc(C(OC)C3CCN(C(=O)CO)CC3)c(Cl)c2C1=O (single isomer, unassigned; (+))
		122 nM	21.2 µL/min/mg	596 µM (≈ 276 µg/mL)			5.8 ×10⁻⁶ cm/s	2				Cc1cc(C)c(CN2CCc3c(Cl)cc(C(CO)c4ccon4)c(Cl)c3C2=O)c(=O)[nH]1 (single isomer, unassigned; (+))
		970 nM	15 µL/min/mg		5.7 ×10⁻⁶ cm/s	415 µM						COC(c1cc(Cl)c2c(c1Cl)C(=O)N(Cc1c(C)cc(C)[nH]c1=O)CC2)C1CCS(=O)(=O)CC1 (single isomer, unassigned; (-))
9 nM	0.1 nM	19 nM	129 µL/min/mg	57.5 µM (≈ 27.6 µg/mL)			13.3 ×10⁻⁶ cm/s	3.4				COC(c1cc(Cl)c2c(c1Cl)C(=O)N(Cc1c(C)cc(C)[nH]c1=O)CC2)C1CCOCC1 (single isomer, unassigned; (+))
139 nM	4.6 nM	124 nM	66.3 µL/min/mg			324 µM	10.9 ×10⁻⁶ cm/s	2.8				CCC(CO)c1cc(Cl)c2c(c1Cl)C(=O)N(Cc1c(C)cc(C)[nH]c1=O)CC2 (single isomer, unassigned; (+))
15 nM	0.38 nM	17 nM	25.9 µL/min/mg			508 µM	2.5 ×10⁻⁶ cm/s	2.1				Cc1cc(C)c(CN2CCc3c(Cl)cc(C(CO)C4CCOC4)c(Cl)c3C2=O)c(=O)[nH]1 (stereo in doubt; (-)-6b)
4 nM	< 0.1 nM	9 nM	60 µL/min/mg	433 µM (≈ 208 µg/mL)			7.2 ×10⁻⁶ cm/s	2.5				COc1cc(C)[nH]c(=O)c1CN1CCc2c(Cl)cc(C(OC)C3CCOC3)c(Cl)c2C1=O (single isomer, unassigned; (+))
11 nM	0.15 nM	11 nM	41.5 µL/min/mg			540 µM	2.9 ×10⁻⁶ cm/s	2.3				Cc1cc(C)c(CN2CCc3c(Cl)cc(C(CO)C4CCOCC4)c(Cl)c3C2=O)c(=O)[nH]1 (single isomer, unassigned; (-))
		282 nM	158 µL/min/mg			55.3 µM	26 ×10⁻⁶ cm/s	3.3				COC(C)c1cc(Cl)c2c(c1Cl)C(=O)N(Cc1c(C)cc(C)[nH]c1=O)CC2 (stereo in doubt; (-)9a)
62 nM	2.9 nM	34 nM	124 µL/min/mg	453 µM (≈ 233 µg/mL)			12 ×10⁻⁶ cm/s	2.4				CCOC(c1cc(Cl)c2c(c1Cl)C(=O)N(Cc1c(C)cc(C)[nH]c1=O)CC2)C1CS(=O)(=O)C1 (single isomer, unassigned; (+))
16 nM	0.64 nM	25 nM	72.7 µL/min/mg	523 µM (≈ 280 µg/mL)			7 ×10⁻⁶ cm/s	2.7				COC(c1cc(Cl)c2c(c1Cl)C(=O)N(Cc1c(C)cc(C)[nH]c1=O)CC2)C1CCN(C2COC2)CC1 (single isomer, unassigned; (+))
1310 nM	530 nM	2260 nM			7.9 ×10⁻⁶ cm/s	519 µM			78.3 µL/min/mg	2.8		COC(c1cc(Cl)c2c(c1Cl)C(=O)N(Cc1c(C)cc(C)[nH]c1=O)CC2)C1CCN(C2COC2)CC1 (single isomer, unassigned; (-))
7 nM	0.6 nM	25 nM	108 µL/min/mg			436 µM	17.1 ×10⁻⁶ cm/s	3				COC(c1cc(Cl)c2c(c1Cl)C(=O)N(Cc1c(C)cc(C)[nH]c1=O)CC2)C1CCOC1 (single isomer, unassigned; (+)-10a)
72 nM	9 nM	183 nM	105 µL/min/mg			33 µM	18.2 ×10⁻⁶ cm/s					CCC(OC)c1cc(Cl)c2c(c1Cl)C(=O)N(Cc1c(C)cc(C)[nH]c1=O)CC2 (single isomer, unassigned; (+))
1020 nM	110 nM			576 µM (≈ 268 µg/mL)			8.5 ×10⁻⁶ cm/s	2.5	43 µL/min/mg		535 nM	Cc1cc(C)c(CN2CCc3c(Cl)cc([C@@H](CO)[C@H]4CCCO4)c(Cl)c3C2=O)c(=O)[nH]1
		22 nM	92.6 µL/min/mg	532 µM (≈ 277 µg/mL)			11.5 ×10⁻⁶ cm/s	2.9				COC(c1cc(Cl)c2c(c1Cl)C(=O)N(Cc1c(C)cc(C)[nH]c1=O)CC2)C1CCN(C(C)=O)CC1 (single isomer, unassigned; (+))
494 nM	30 nM	406 nM	93.3 µL/min/mg		15.4 ×10⁻⁶ cm/s	457 µM						COC(c1cc(Cl)c2c(c1Cl)C(=O)N(Cc1c(C)cc(C)[nH]c1=O)CC2)C1CCOC1 (single isomer, unassigned; (-)10c)
		250 nM	12.6 µL/min/mg		1.1 ×10⁻⁶ cm/s	453 µM						COc1cc(C)[nH]c(=O)c1CN1CCc2c(Cl)cc(C(OC)C3CCN(C(=O)CO)CC3)c(Cl)c2C1=O (single isomer, unassigned; (-))
13 nM	0.25 nM	21 nM	42 µL/min/mg	508 µM (≈ 273 µg/mL)			7.3 ×10⁻⁶ cm/s	2.2				COC(c1cc(Cl)c2c(c1Cl)C(=O)N(Cc1c(C)cc(C)[nH]c1=O)CC2)C1CCN(C(=O)CO)CC1 (stereo in doubt; (+)-16a)
